Experimental data: ChEMBL document CHEMBL1154417, “In vitro antiviral activity of the novel, tyrosyl-based human immunodeficiency virus (HIV) type 1 protease inhibitor brecanavir (GW640385) in combination with other antiretrovirals and against a panel of protease inhibitor-resistant HIV” (Antimicrob Agents Chemother, 2007)
pEC50, pKi: −log10 of the molar value. Activity calls are given as the source filed them. The rule behind the calls is not given here.

Columns and labels:
[1] = tested on: Human immunodeficiency virus 1; assay: Antiviral activity against HIV1 BaL in human PBMC assessed as blockade of reverse transcriptase activity; type: functional, organism-based; conditions: Human immunodeficiency virus 1, BaL
Method in brief: (§1)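 PHA-stimulated PBMCs, 8 × 10^6 cells/ml in RPMI with 20% FBS and 10% IL-2, preincubated 1 h at 37°C with compound serially diluted fourfold. Then infected with virus premixed with compound (IIIB for line 2, Ba-L for line 3). After 7 days, RT activity measured in supernatant. EC50 from mean percent inhibition; n = 3 for IIIB, 8 for Ba-L.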

[2] = tested on: Human immunodeficiency virus 1; assay: Antiviral activity against HIV1 drug resistant mutant isolates from protease inhibitor treated HIV patient; type: functional, organism-based
[3] = tested on: Human immunodeficiency virus 1; assay: Antiviral activity against HIV1 NL4-3; type: functional, organism-based; conditions: Human immunodeficiency virus 1, NL4-3
[4] = tested on: Human immunodeficiency virus 1; assay: Ratio of EC50 for HIV1 drug resistant mutant isolates from protease inhibitor treated HIV patient to EC50 for drug sensitive HIV1 NL4-3; type: functional
Method in brief: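 Recombinant virus assay with clinical isolates from PI-experienced patients (94 isolates). Fold change is the EC50 against each isolate over the EC50 against reference wild-type HIV-1 NL4-3.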

Protease [5] = target: T1, Protease (Human immunodeficiency virus 1, UniProt Q9YQ12); assay: Inhibition of HIV1 protease
Method in brief: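 Ki derived either from a continuous fluorescence activity assay of HIV-1 protease or from the ratio of the dissociation first-order rate constant to the bimolecular association rate constant for enzyme–inhibitor binding.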

Protease [6] = target: T1, Protease; assay: Inhibition of HIV1 protease by fluorescent peptide substrate based assay
Method in brief: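 HIV-1 protease Ki from a continuous fluorescence activity assay using a fluorescent peptide substrate. Alternatively, Ki was calculated from the association and dissociation rate constants of the enzyme-inhibitor complex.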

[7] = tested on: Human immunodeficiency virus 1; assay: Antiviral activity against HIV1 HXB2 in human MT4 cells assessed as inhibition of viral-induced viral cytopathic effect in presence of 10% fetal bovine serum by MTS assay; type: functional, organism-based; conditions: Human immunodeficiency virus 1, HXB2, MT4
Method in brief: (§2)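 MT-4 cells batch-infected with HIV-1 HXB2 at MOI 0.0001 for 1 h at 37°C. Cells then plated at 4 × 10^4 per well onto serially diluted compound in medium containing 10% or 40% FBS, or 10–40% human serum. After 5 days, EC50 from MTS viability.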

[8] = tested on: Human immunodeficiency virus 1; assay: Antiviral activity against HIV1 HXB2 in human MT4 cells assessed as inhibition of viral-induced viral cytopathic effect in presence of 40% fetal bovine serum by MTS assay; type: functional, organism-based; conditions: Human immunodeficiency virus 1, HXB2, MT4; method in brief: as §2
[9] = tested on: Human immunodeficiency virus 1; assay: Antiviral activity against HIV1 HXB2 in human MT4 cells assessed as inhibition of viral-induced viral cytopathic effect in presence of 10% fetal bovine serum and 10% human serum by MTS assay; type: functional, organism-based; conditions: Human immunodeficiency virus 1, HXB2, MT4; method in brief: as §2
[10] = tested on: Human immunodeficiency virus 1; assay: Antiviral activity against HIV1 HXB2 in human MT4 cells assessed as inhibition of viral-induced viral cytopathic effect in presence of 10% fetal bovine serum and 20% human serum by MTS assay; type: functional, organism-based; conditions: Human immunodeficiency virus 1, HXB2, MT4; method in brief: as §2
[11] = tested on: Human immunodeficiency virus 1; assay: Antiviral activity against HIV1 HXB2 in human MT4 cells assessed as inhibition of viral-induced viral cytopathic effect in presence of 10% fetal bovine serum and 30% human serum by MTS assay; type: functional, organism-based; conditions: Human immunodeficiency virus 1, HXB2, MT4; method in brief: as §2
[12] = tested on: Human immunodeficiency virus 1; assay: Antiviral activity against HIV1 HXB2 in human MT4 cells assessed as inhibition of viral-induced viral cytopathic effect in presence of 10% fetal bovine serum and 40% human serum by MTS assay; type: functional, organism-based; conditions: Human immunodeficiency virus 1, HXB2, MT4; method in brief: as §2
[13] = tested on: Human immunodeficiency virus 1; assay: Ratio of EC50 for HIV1 HXB2 in presence of 10% human serum to EC50 for HIV1 HXB2 in presence of 10% fetal bovine serum; type: functional; method in brief: as §2
[14] = tested on: Human immunodeficiency virus 1; assay: Ratio of EC50 for HIV1 HXB2 in presence of 20% human serum to EC50 for HIV1 HXB2 in presence of 10% fetal bovine serum; type: functional; method in brief: as §2
[15] = tested on: Human immunodeficiency virus 1; assay: Ratio of EC50 for HIV1 HXB2 in presence of 30% human serum to EC50 for HIV1 HXB2 in presence of 10% fetal bovine serum; type: functional; method in brief: as §2
[16] = tested on: Human immunodeficiency virus 1; assay: Ratio of EC50 for HIV1 HXB2 in presence of 40% human serum to EC50 for HIV1 HXB2 in presence of 10% fetal bovine serum; type: functional; method in brief: as §2
[17] = Cytotoxicity against human MT4 cells; type: cell-based; conditions: read-out: CCIC50
Method in brief: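 Mock-infected MT-4 cells run in parallel with the HIV-1 IIIB antiviral assay, in RPMI 1640 with FBS, IL-2 and gentamicin. Incubated 5 days at 37°C, 5% CO2, then MTS viability read at OD 492 nm. Highest concentration tested 25 μM. Reported as CCIC50.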

[18] = tested on: Human immunodeficiency virus 1; assay: Antiviral activity against HIV1 3B in human MT4 cells assessed as inhibition of viral-induced viral cytopathic effect by MTS assay; type: functional, organism-based; conditions: Human immunodeficiency virus 1, 3B
Method in brief: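 MT-4 cells in RPMI 1640 with 20% FBS, 20% IL-2 and gentamicin, 5 × 10^5 cells/ml, infected with HIV-1 IIIB at 100 TCID50 per well for 1 h at 37°C. Cells diluted sixfold onto serially diluted compound and incubated 5 days. Cytopathic effect read by MTS staining at OD 492 nm. EC50 by Hill-equation curve fit; n = 8.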

[19] = tested on: Human immunodeficiency virus 1; assay: Antiviral activity against HIV1 HXB2 in human MT4 cells assessed as inhibition of viral-induced viral cytopathic effect by MTS assay; type: functional, organism-based; conditions: Human immunodeficiency virus 1, HXB2, MT4; method in brief: as §2
[20] = tested on: Human immunodeficiency virus 1; assay: Antiviral activity against HIV1 3B in human PBMC assessed as blockade of reverse transcriptase activity; type: functional, organism-based; conditions: Human immunodeficiency virus 1, 3B; method in brief: as §1
[21] = tested on: Human immunodeficiency virus 1; assay: Antiviral activity against HIV1 HXB2 in human HeLa cells by HeLa-CD4 MAGI assay; type: functional, organism-based; conditions: Human immunodeficiency virus 1, HXB2, HeLa
Method in brief: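 HeLa-CD4-LTR-β-gal cells kept in DMEM with 10% FBS and infected with HIV-1 HXB2 in a single-round assay. Read-out is β-galactosidase activity; n = 2; tested up to about 50 μM, the solubility limit.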

[22] = Cytotoxicity against human MOLT4 cells; type: cell-based, MOLT-4; conditions: read-out: CCIC50
Method in brief: (§3)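 Uninfected B- and T-cell lines were exposed to serially diluted compound up to a highest concentration of 25 μM. The cell culture 50% inhibitory concentration (CCIC50) was determined.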

[23] = Cytotoxicity against human IM9 cells; type: cell-based, IM-9; conditions: read-out: CCIC50; method in brief: as §3
[24] = Cytotoxicity against human U937 cells; type: cell-based, U-937
[25] = Selectivity index, ratio of CCIC50 for human MT4 cells to IC50 for HIV1 3B; type: functional
[26] = tested on: Human immunodeficiency virus 1; assay: Antiviral activity against HIV1 HXB2 in human HeLa cells up to 50 uM by HeLa-CD4 MAGI assay; type: functional, organism-based
Method in brief: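 HeLa-CD4-LTR-β-gal cells grown in DMEM with 10% FBS and infected with HIV-1 HXB2 for a single round of infection. Read-out is β-galactosidase activity. Tested up to the solubility limit (about 50 μM). EC50 from 2 determinations.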

[27] = tested on: Human immunodeficiency virus 1; assay: Ratio of EC50 for HIV1 HXB2 in presence of 40% fetal bovine serum to EC50 for HIV1 HXB2 in presence of 10% fetal bovine serum; type: functional; method in brief: as §2
[28] = tested on: Human immunodeficiency virus 1; assay: Ratio of EC50 for HIV1 HXB2 in presence of 40 mg/ml HSA and 1 mg/ml alpha1-acid glycoprotein to EC50 for HIV1 HXB2; type: functional
Method in brief: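 Same MT-4/HXB2 batch-infection format (MOI 0.0001, 1 h, 4 × 10^4 cells/well, 5-day MTS read-out), run with 40 mg/ml human serum albumin plus 1 mg/ml α1-acid glycoprotein.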

[29] = Protein binding in human plasma; type: ADME, cell-free; conditions: read-out: PPB (converted)

T1 sequence (Q9YQ12 whole entry): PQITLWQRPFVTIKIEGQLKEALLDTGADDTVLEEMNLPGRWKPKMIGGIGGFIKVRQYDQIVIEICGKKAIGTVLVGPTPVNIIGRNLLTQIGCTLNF

## CC(C)CN(C[C@@H](O)[C@H](Cc1ccccc1)NC(=O)O[C@H]1CCOC1)S(=O)(=O)c1ccc(N)cc1
[1]
  pEC50: 7.24
[2]
  pEC50: 6.72
[3]
  pEC50: 7.82
[4]
  Ratio EC50: 13.7
Protease [5]
  pKi: 10.44
Protease [6]
  pKi: 10.24

## CC(C)CN(C[C@@H](O)[C@H](Cc1ccccc1)NC(=O)O[C@H]1CO[C@H]2OCC[C@H]21)S(=O)(=O)c1ccc(N)cc1
[1]
  pEC50: 8.55
[7]
  pEC50: 8.25
[8]
  pEC50: 7.96
[9]
  pEC50: 7.96
[10]
  pEC50: 7.82
[11]
  pEC50: 7.72
[12]
  pEC50: 7.66
[2]
  pEC50: 8.34
[3]
  pEC50: 9.11

## CCC[C@@]1(CCc2ccccc2)CC(O)=C([C@H](CC)c2cccc(NS(=O)(=O)c3ccc(C(F)(F)F)cn3)c2)C(=O)O1
[1]
  pEC50: 6.52
[7]
  pEC50: 7.39
[9]
  pEC50: 6.51
[10]
  pEC50: 6.29
[11]
  pEC50: 6.24
[12]
  pEC50: 6.18
[13]
  Ratio EC50: 7.7
[14]
  Ratio EC50: 12.4
[15]
  Ratio EC50: 14.1
[16]
  Ratio EC50: 16
[2]
  pEC50: 6.72
[3]
  pEC50: 7.12
[4]
  Ratio EC50: 2.4
Protease [6]
  pKi: 11.10

## CC(C)(C)NC(=O)[C@@H]1CN(Cc2cccnc2)CCN1C[C@@H](O)C[C@@H](Cc1ccccc1)C(=O)N[C@H]1c2ccccc2C[C@H]1O.O
[2]
  pEC50: 6.66
[3]
  pEC50: 8.01
[4]
  Ratio EC50: 26

## Cc1c(O)cccc1C(=O)N[C@@H](CSc1ccccc1)[C@H](O)CN1C[C@H]2CCCC[C@H]2C[C@H]1C(=O)NC(C)(C)C
[1]
  pEC50: 7.44

## COC(=O)N[C@H](C(=O)N[C@@H](Cc1ccccc1)[C@@H](O)CN(Cc1ccc(-c2ccccn2)cc1)NC(=O)[C@@H](NC(=O)OC)C(C)(C)C)C(C)(C)C [ATAZANAVIR]
[1]
  pEC50: 8.36
[2]
  pEC50: 7.33
[3]
  pEC50: 8.77
[4]
  Ratio EC50: 26

## Cc1nc(COc2ccc(C[C@H](NC(=O)O[C@H]3CO[C@H]4OCC[C@H]43)[C@H](O)CN(CC(C)C)S(=O)(=O)c3ccc4c(c3)OCO4)cc2)cs1 [BRECANAVIR]
[17]
  CC50: > 25000 nM
[18]
  pEC50: 9.36
[19]
  pEC50: 9.28
[20]
  pEC50: 9.70
[1]
  pEC50: 9.38
[21]
  pEC50: < 4.05
[22]
  CC50: > 25000 nM
[23]
  CC50: > 25000 nM
[24]
  CC50: > 25000 nM
[25]
  Ratio: >55000
[26]
  Activity: inactive
[7]
  pEC50: 9.15
[8]
  pEC50: 8.96
[9]
  pEC50: 8.85
[10]
  pEC50: 8.66
[11]
  pEC50: 8.59
[12]
  pEC50: 8.42
[13]
  Ratio EC50: 1.9
[14]
  Ratio EC50: 2.2
[15]
  Ratio EC50: 3.6
[16]
  Ratio EC50: 5.2
[27]
  Ratio EC50: 1.6
[28]
  Ratio EC50: 8.2
[2]
  pEC50: 9.06
[3]
  pEC50: 9.74
[4]
  Ratio EC50: 6.6
[29]
  fraction unbound: 0.02

## Cc1cccc(C)c1OCC(=O)N[C@@H](Cc1ccccc1)[C@@H](O)C[C@H](Cc1ccccc1)NC(=O)[C@H](C(C)C)N1CCCNC1=O [LOPINAVIR]
[2]
  pEC50: 6.64
[3]
  pEC50: 8.36
[4]
  Ratio EC50: 43
